Data reported in ChEMBL document CHEMBL1649131, “Tigecycline therapy significantly reduces the concentrations of inflammatory pulmonary cytokines and chemokines in a murine model of Mycoplasma pneumoniae pneumonia” (Antimicrob Agents Chemother, 2009).
Converted amounts (≈) assume the structure as drawn. The source made the active and inactive calls. The calls are words filed in the database; no cut-off is given here.

What was measured:
[1] = system: Mus musculus; test: Immunological activity in BALB/c mouse infected with Mycoplasma pneumoniae ATCC 29342 assessed as decrease in MIG level in bronchoalveolar lavage fluid at 10 mg/kg, sc on first day followed by regimen of 5 mg/kg for 5 days measured after 1 days; assay type: functional, organism-based
Summary of the method: (§1)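 In BALB/c females infected intranasally with 10^7 CFU M. pneumoniae, sc dosing ran daily from day 1: 10 mg/kg first, then 5 mg/kg; saline placebo. BAL (500 µl SP4 broth via trachea) was collected ~24 h after the last dose at 1, 3 or 6 days of therapy, and cytokine/chemokine concentrations were measured, given as mean ± SD. There were 10 mice/group per time point; t test and two-way ANOVA were used, P<0.05.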

[2] = system: Mus musculus; test: Immunological activity in BALB/c mouse infected with Mycoplasma pneumoniae ATCC 29342 assessed as decrease in MIG level in bronchoalveolar lavage fluid at 10 mg/kg, sc on first day followed by regimen of 5 mg/kg for 5 days measured after 3 days; assay type: functional, organism-based; summary of the method: as §1
[3] = system: Mus musculus; test: Immunological activity in BALB/c mouse infected with Mycoplasma pneumoniae ATCC 29342 assessed as decrease in MIG level in bronchoalveolar lavage fluid at 10 mg/kg, sc on first day followed by regimen of 5 mg/kg for 5 days measured after 6 days; assay type: functional, organism-based; summary of the method: as §1
[4] = system: Mus musculus; test: Immunological activity in BALB/c mouse infected with Mycoplasma pneumoniae ATCC 29342 assessed as decrease in TNFalpha level in bronchoalveolar lavage fluid at 10 mg/kg, sc on first day followed by regimen of 5 mg/kg for 5 days measured after 3 days; assay type: functional, organism-based; summary of the method: as §1
[5] = system: Mus musculus; test: Immunological activity in BALB/c mouse infected with Mycoplasma pneumoniae ATCC 29342 assessed as decrease in IL-2 level in bronchoalveolar lavage fluid at 10 mg/kg, sc on first day followed by regimen of 5 mg/kg for 5 days measured after 3 days; assay type: functional, organism-based; summary of the method: as §1
[6] = system: Mus musculus; test: Immunological activity in BALB/c mouse infected with Mycoplasma pneumoniae ATCC 29342 assessed as decrease in IL-4 level in bronchoalveolar lavage fluid at 10 mg/kg, sc on first day followed by regimen of 5 mg/kg for 5 days measured after 3 days; assay type: functional, organism-based; summary of the method: as §1
[7] = system: Mus musculus; test: Immunological activity in BALB/c mouse infected with Mycoplasma pneumoniae ATCC 29342 assessed as decrease in IL-5 level in bronchoalveolar lavage fluid at 10 mg/kg, sc on first day followed by regimen of 5 mg/kg for 5 days measured after 3 days; assay type: functional, organism-based; summary of the method: as §1
[8] = system: Mus musculus; test: Immunological activity in BALB/c mouse infected with Mycoplasma pneumoniae ATCC 29342 assessed as decrease in IL-6 level in bronchoalveolar lavage fluid at 10 mg/kg, sc on first day followed by regimen of 5 mg/kg for 5 days measured after 3 days; assay type: functional, organism-based; summary of the method: as §1
[9] = system: Mus musculus; test: Immunological activity in BALB/c mouse infected with Mycoplasma pneumoniae ATCC 29342 assessed as decrease in IL-10 level in bronchoalveolar lavage fluid at 10 mg/kg, sc on first day followed by regimen of 5 mg/kg for 5 days measured after 3 days; assay type: functional, organism-based; summary of the method: as §1
[10] = system: Mus musculus; test: Immunological activity in BALB/c mouse infected with Mycoplasma pneumoniae ATCC 29342 assessed as decrease in granulocyte-macrophage colony stimulating factor level in bronchoalveolar lavage fluid at 10 mg/kg, sc on first day followed by regimen of 5 mg/kg for 5 days measured after 3 days; assay type: functional, organism-based; summary of the method: as §1
[11] = system: Mus musculus; test: Immunological activity in BALB/c mouse infected with Mycoplasma pneumoniae ATCC 29342 assessed as decrease in MIP-1alpha level in bronchoalveolar lavage fluid at 10 mg/kg, sc on first day followed by regimen of 5 mg/kg for 5 days measured after 3 days; assay type: functional, organism-based; summary of the method: as §1
[12] = system: Mus musculus; test: Immunological activity in BALB/c mouse infected with Mycoplasma pneumoniae ATCC 29342 assessed as decrease in IP-10 level in bronchoalveolar lavage fluid at 10 mg/kg, sc on first day followed by regimen of 5 mg/kg for 5 days measured after 3 days; assay type: functional, organism-based; summary of the method: as §1
[13] = system: Mus musculus; test: Immunological activity in BALB/c mouse infected with Mycoplasma pneumoniae ATCC 29342 assessed as decrease in KC level in bronchoalveolar lavage fluid at 10 mg/kg, sc on first day followed by regimen of 5 mg/kg for 5 days measured after 3 days; assay type: functional, organism-based; summary of the method: as §1
[14] = system: Mus musculus; test: Immunological activity in BALB/c mouse infected with Mycoplasma pneumoniae ATCC 29342 assessed as decrease in MCP-1 level in bronchoalveolar lavage fluid at 10 mg/kg, sc on first day followed by regimen of 5 mg/kg for 5 days measured after 3 days; assay type: functional, organism-based; summary of the method: as §1
[15] = Cmax in human serum at […] followed by regimen of […] for every 12 hrs; assay type: ADME, organism-based; design: route intravenous
[16] = AUC (0 to 24 hrs) in human serum at […] followed by regimen of […] for every 12 hrs; assay type: ADME, organism-based; design: time < 24 hr, route intravenous
[17] = Ratio of AUC in human alveolar cells to AUC in human serum at […] followed by […] regimen for every 12 hrs; assay type: ADME, organism-based, Pneumocyte; details: read-out: Ratio AUC
[18] = AUC in mouse pneumoniae model at 5 mg/kg; assay type: ADME, organism-based; design: dose 5 mg/kg; details: in vivo
[19] = system: Mycoplasmoides pneumoniae; test: Antimicrobial activity against Mycoplasma pneumoniae by agar dilution method; assay type: functional
[20] = Ratio of Cmax in human lung to Cmax in human serum at […] followed by […] regimen for every 12 hrs; assay type: ADME, organism-based
[21] = system: Mycoplasmoides pneumoniae; test: Antimicrobial activity against Mycoplasma pneumoniae ATCC 29342 infected in BALB/c mouse assessed as decrease in bacterial count in bronchoalveolar lavage fluid at 10 mg/kg, sc on first day followed by regimen of 5 mg/kg for 5 days measured after 6 days; assay type: functional, organism-based; details: M129
Summary of the method: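 Female BALB/c mice, 2 months old, inoculated intranasally once (day 0) with 10^7 CFU M. pneumoniae in 50 µl SP4 broth under isoflurane. From day 1, sc once daily for 6 days: 10 mg/kg day 1, then 5 mg/kg, in sterile 0.9% NaCl; saline placebo. BAL with 500 µl SP4 broth ~24 h after last dose; undiluted and 10-fold dilutions plated on SP4 agar at 37°C; colonies counted as log10 CFU/ml; 10 mice/group, two experiments.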

[22] = system: Mycoplasmoides pneumoniae; test: Antimicrobial activity against Mycoplasma pneumoniae ATCC 29342 infected in BALB/c mouse assessed as decrease in bacterial infection-induced lung histopathology at 10 mg/kg, sc on first day followed by regimen of 5 mg/kg for 5 days measured after 3 days; assay type: functional, organism-based; details: M129
Summary of the method: (§2)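 Infected BALB/c mice (2-month-old females, intranasal 10^7 CFU M. pneumoniae, day 0) dosed sc daily from day 1: 10 mg/kg then 5 mg/kg, saline vehicle/placebo. Lungs with trachea fixed in 10% buffered formalin ~24 h after last dose, whole-mount paraffin sections stained H&E and scored for histopathology (HPS) and parenchymal pneumonia subscore; 10 mice/group per time point, two experiments; two-way ANOVA and t test.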

[23] = system: Mycoplasmoides pneumoniae; test: Antimicrobial activity against Mycoplasma pneumoniae ATCC 29342 infected in BALB/c mouse assessed as decrease in bacterial infection-induced parenchymal cell histopathology at 10 mg/kg, sc on first day followed by regimen of 5 mg/kg for 5 days measured after 3 days; assay type: functional, organism-based; details: M129; summary of the method: as §2
[24] = system: Mus musculus; test: Immunological activity in BALB/c mouse infected with Mycoplasma pneumoniae ATCC 29342 assessed as decrease in IL1-beta level in bronchoalveolar lavage fluid at 10 mg/kg, sc on first day followed by regimen of 5 mg/kg for 5 days measured after 1 days; assay type: functional, organism-based; summary of the method: as §1
[25] = system: Mus musculus; test: Immunological activity in BALB/c mouse infected with Mycoplasma pneumoniae ATCC 29342 assessed as decrease in IL1-beta level in bronchoalveolar lavage fluid at 10 mg/kg, sc on first day followed by regimen of 5 mg/kg for 5 days measured after 3 days; assay type: functional, organism-based; summary of the method: as §1
[26] = system: Mus musculus; test: Immunological activity in BALB/c mouse infected with Mycoplasma pneumoniae ATCC 29342 assessed as decrease in IL1-beta level in bronchoalveolar lavage fluid at 10 mg/kg, sc on first day followed by regimen of 5 mg/kg for 5 days measured after 6 days; assay type: functional, organism-based; summary of the method: as §1
[27] = system: Mus musculus; test: Immunological activity in BALB/c mouse infected with Mycoplasma pneumoniae ATCC 29342 assessed as decrease in IL-12 level in bronchoalveolar lavage fluid at 10 mg/kg, sc on first day followed by regimen of 5 mg/kg for 5 days measured after 1 days; assay type: functional, organism-based; summary of the method: as §1
[28] = system: Mus musculus; test: Immunological activity in BALB/c mouse infected with Mycoplasma pneumoniae ATCC 29342 assessed as decrease in IL-12 level in bronchoalveolar lavage fluid at 10 mg/kg, sc on first day followed by regimen of 5 mg/kg for 5 days measured after 3 days; assay type: functional, organism-based; summary of the method: as §1
[29] = system: Mus musculus; test: Immunological activity in BALB/c mouse infected with Mycoplasma pneumoniae ATCC 29342 assessed as decrease in IL-12 level in bronchoalveolar lavage fluid at 10 mg/kg, sc on first day followed by regimen of 5 mg/kg for 5 days measured after 6 days; assay type: functional, organism-based; summary of the method: as §1
[30] = system: Mus musculus; test: Immunological activity in BALB/c mouse infected with Mycoplasma pneumoniae ATCC 29342 assessed as decrease in INF-gamma level in bronchoalveolar lavage fluid at 10 mg/kg, sc on first day followed by regimen of 5 mg/kg for 5 days measured after 1 days; assay type: functional, organism-based; summary of the method: as §1
[31] = system: Mus musculus; test: Immunological activity in BALB/c mouse infected with Mycoplasma pneumoniae ATCC 29342 assessed as decrease in INF-gamma level in bronchoalveolar lavage fluid at 10 mg/kg, sc on first day followed by regimen of 5 mg/kg for 5 days measured after 3 days; assay type: functional, organism-based; summary of the method: as §1
[32] = system: Mus musculus; test: Immunological activity in BALB/c mouse infected with Mycoplasma pneumoniae ATCC 29342 assessed as decrease in INF-gamma level in bronchoalveolar lavage fluid at 10 mg/kg, sc on first day followed by regimen of 5 mg/kg for 5 days measured after 6 days; assay type: functional, organism-based; summary of the method: as §1

In the case of `CN(C)c1cc(NC(=O)CNC(C)(C)C)c(O)c2c1C[C@H]1C[C@H]3[C@H](N(C)C)C(O)=C(C(N)=O)C(=O)[C@@]3(O)C(O)=C1C2=O` [TIGECYCLINE], the Activity [1] was “Active”, the Activity [2] was “Active” and the Activity [3] was “Active”. The Activity [4] was “Active”, the Activity [5] was “inactive” and the Activity [6] was “inactive”. The Activity [7] was “inactive”, the Activity [8] was “inactive” and the Activity [9] was “inactive”. For the same compound, the Activity [10] was “inactive”, the Activity [11] was “Active” and the Activity [12] was “Active”. For the same compound, the Activity [13] was “inactive”, the Activity [14] was “inactive” and the Cmax [15] was 630 ng/mL. The AUC at 24 h [16] was 4700 ng·h/mL, the Kp at 12 h [17] was 78 and the AUC [18] was 2900 ng·h/mL. The MIC [19] was 0.06 µg/mL (≈ 0.102 µM), the Kp at 12 h [20] was 8.6 and the Activity [21] was “Active”. For the same compound, the Activity [22] was “Active”, the Activity [23] was “Active” and the Activity [24] was “Active”. The Activity [25] was “Active”, the Activity [26] was “Active” and the Activity [27] was “Active”. For the same compound, the Activity [28] was “Active”, the Activity [29] was “Active” and the Activity [30] was “Active”. For the same compound, the Activity [31] was “Active” and the Activity [32] was “Active”.
